Here are results for two molecules from ChEMBL document CHEMBL2203229, “Structure Activity Relationship Study of the Cleistriosides and Cleistetrosides for Antibacterial/Anticancer Activity” (ACS Med Chem Lett, 2012).

≈ marks a conversion by molar mass, not a printed value. Calls of active or inactive are those of the source. The rule behind the calls is not given here.

One assay has as its system BT-549. In words: Growth inhibition of human BT549 cells at 10 uM after 48 hrs by sulforhodamine B assay. Format: functional, cell-based.
The next assay has as its system MCF7. The experiment in a line: Growth inhibition of human MCF7 cells at 10 uM after 48 hrs by sulforhodamine B assay. The class given is functional, cell-based.
Another assay deals with DU-145. The experiment in a line: Growth inhibition of human DU145 cells at 10 uM after 48 hrs by sulforhodamine B assay. The class given is functional, cell-based.
In another assay the test system is PC-3. The experiment in a line: Growth inhibition of human PC3 cells at 10 uM after 48 hrs by sulforhodamine B assay. The class given is functional, cell-based.
Another assay deals with CAKI-1. In words: Growth inhibition of human CAKI-1 cells at 10 uM after 48 hrs by sulforhodamine B assay. The class given is functional, cell-based.
A further assay has as its system A498. The experiment in a line: Growth inhibition of human A498 cells at 10 uM after 48 hrs by sulforhodamine B assay. The class given is functional, cell-based.
Another assay relates to OVCAR-3. In words: Growth inhibition of human OVCAR3 cells at 10 uM after 48 hrs by sulforhodamine B assay. The class given is functional, cell-based.
For another assay, the system named is NCI/ADR-RES. The experiment in a line: Growth inhibition of human NCI-ADR-RES cells at 10 uM after 48 hrs by sulforhodamine B assay. The class given is functional, cell-based.
The next assay relates to SK-MEL-5. The experiment in a line: Growth inhibition of human SK-MEL-5 cells at 10 uM after 48 hrs by sulforhodamine B assay. Format: functional, cell-based.
In the next assay the test system is MDA-MB-435. The experiment in a line: Growth inhibition of human MDA-MB-435 cells at 10 uM after 48 hrs by sulforhodamine B assay. Format: functional, cell-based.
In the next assay the test system is SNB-75. The experiment in a line: Growth inhibition of human SNB75 cells at 10 uM after 48 hrs by sulforhodamine B assay. The class given is functional, cell-based.
For the next assay, the system named is HT-29. The experiment in a line: Growth inhibition of human HT-29 cells at 10 uM after 48 hrs by sulforhodamine B assay. The class given is functional, cell-based.
The next assay concerns SF-539. In words: Growth inhibition of human SF539 cells at 10 uM after 48 hrs by sulforhodamine B assay. The class given is functional, cell-based.
The next assay has as its system HCT-15. The experiment in a line: Growth inhibition of human HCT15 cells at 10 uM after 48 hrs by sulforhodamine B assay. The class given is functional, cell-based.
For assay [1], the system named is NCI-H460. The experiment in a line: Growth inhibition of human NCI-H460 cells at 10 uM after 48 hrs by sulforhodamine B assay. The class given is functional, cell-based.
The next assay has as its system A549. The experiment in a line: Growth inhibition of human A549 cells at 10 uM after 48 hrs by sulforhodamine B assay. Format: functional, cell-based.
The next assay concerns SR. The experiment in a line: Growth inhibition of human SR cells at 10 uM after 48 hrs by sulforhodamine B assay. Format: functional, cell-based.
The subject of a further assay is RPMI-8226. The experiment in a line: Growth inhibition of human RPMI8226 cells at 10 uM after 48 hrs by sulforhodamine B assay. The class given is functional, cell-based.
Assay [2] has as its system NCI-H460. In words: Cytotoxicity against human NCI-H460 cells assessed as inhibition of cell viability by MTT assay. Format: functional, cell-based. In outline:
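NCI-H460 cells in RPMI 1640 with 10% FBS and 2 mM glutamine at 37 °C, 5% CO₂. Seeded at 10,000 cells/well for 12 h, then dosed in 1% FBS medium (DMSO below 0.1% final). MTT (10 µL of 5 mg/mL) for 4 h, formazan dissolved in DMSO for 45 min, absorbance at 562 nm. Triplicate wells, at least three runs (N = 9).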

Assay [3] can be described thus: Antibacterial activity against Bacillus subtilis JH642 containing trpC2 pheA1 assessed as growth inhibition after 16 hrs by broth dilution method. The class given is functional, Bacillus subtilis subsp. subtilis str. JH642. A digest of the protocol:
(§1)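 Strains grown overnight in LB, diluted 10-fold, shaken at 37 °C for 45 min–1 h (~10⁸ CFU/mL), then diluted ~1000-fold to ~10⁵ CFU/mL. Broth dilution in LB: 20 mM DMSO stocks, 1:2 serial dilutions giving seven concentrations, inoculum added 1:1. OD600 read with shaking.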

Assay [4] relates to Escherichia coli. The experiment in a line: Antibacterial activity against Escherichia coli K-12 BAS901 harboring genetically modified imp-4213, zab4292::Tn5 assessed as growth inhibition after 16 hrs by broth dilution method. Format: functional. The settings on record: K-12 BAS901, 16 h. In outline: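 Kanamycin-resistant strain grown overnight in LB with kanamycin 50 µg/mL, diluted 10-fold, then shaken at 37 °C for 45 min–1 h (~10⁸ CFU/mL). Diluted ~1000-fold to 10⁵ CFU/mL in LB. DMSO stocks (20 mM) prepared as 4X working solutions in LB. Seven 1:2 serial dilutions mixed with equal-volume inoculum. OD600 read with shaking.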

In assay [5] the test system is Escherichia coli. In words: Antibacterial activity against Escherichia coli K-12 MG1655 assessed as growth inhibition after 16 hrs by broth dilution method. The settings on record: K-12 substr. MG1655, 16 h. The class given is functional. In outline:
as §1

On to `CCCCCCCCCCCCO[C@@H]1O[C@@H](C)[C@H](O[C@@H]2O[C@@H](C)[C@H](OC(C)=O)[C@@H](O[C@@H]3O[C@@H](C)[C@H](OC(C)=O)[C@@H](O[C@@H]4O[C@@H](C)[C@H](O)[C@@H](O)[C@H]4O)[C@H]3OC(C)=O)[C@H]2O)[C@@H](O)[C@H]1O`, for which the “growth inhibition (GI)” value in the assay with BT-549, in the assay with MCF7, with DU-145, in the assay with PC-3, in the assay on CAKI-1 and with A498 was “inactive” each time. In addition, the “growth inhibition (GI)” value in the assay with OVCAR-3, in the assay with NCI/ADR-RES, in the assay on SK-MEL-5, with MDA-MB-435, in the assay with SNB-75 and with HT-29 was “inactive” each time. Also, the “growth inhibition (GI)” value in the assay with SF-539, in the assay on HCT-15, in the assay on NCI-H460 [1], in the assay with A549, with SR and in the assay with RPMI-8226 was “inactive” in each case. The IC50 with NCI-H460 [2] was determined as 12.2 µM. Further, the minimal inhibitory concentration (MIC) in assay [3] was 8 µM (≈ 7.18 µg/mL); with Escherichia coli [4] it was greater than 64 µM; with Escherichia coli [5], greater than 64 µM.

Take `CCCCCCCCCCCCO[C@@H]1O[C@@H](C)[C@H](O[C@@H]2O[C@@H](C)[C@H](OC(C)=O)[C@@H](O[C@@H]3O[C@@H](C)[C@H](O)[C@@H](O[C@@H]4O[C@@H](C)[C@H](O)[C@@H](O)[C@H]4O)[C@H]3OC(C)=O)[C@H]2O)[C@@H](O)[C@H]1O`: the “growth inhibition (GI)” value in the assay on BT-549, in the assay on MCF7, with DU-145, with PC-3, in the assay with CAKI-1 and in the assay with A498 was “inactive” throughout. Moreover, the “growth inhibition (GI)” value with OVCAR-3, in the assay on NCI/ADR-RES, in the assay on SK-MEL-5, with MDA-MB-435, in the assay with SNB-75 and in the assay with HT-29 was “inactive” throughout. Moreover, the “growth inhibition (GI)” value with SF-539, in the assay with HCT-15, in the assay on NCI-H460 [1], in the assay with A549, in the assay on SR and with RPMI-8226 was “inactive” each time. Besides, the IC50 in the assay with NCI-H460 [2] came out at 15.4 µM. The results for the MIC (in assay [3]; in the assay with Escherichia coli [4]; in the assay with Escherichia coli [5]) were 8 µM (≈ 6.84 µg/mL), 16 µM (≈ 13.7 µg/mL) and greater than 64 µM, respectively.
